The source made the active and inactive calls. The calls are words filed in the database; no cut-off is given here.
Experiments:
[1] = AUC (0 to 24 hrs) in human SJSA1 cells xenografted rat assessed as mouse survival at 30 mg/kg, po dosed 3 times per week; assay type: ADME, organism-based, SJSA-1; design: dose 30 mg/kg, time < 24 hr, route oral; details: in vivo
Procedure, shortened: (§1)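 Rats bearing MDM2-amplified human SJSA-1 tumors, dosed orally either daily or 3qw (Monday, Wednesday, Friday). Plasma exposure reported as AUC0-24, plus AUC0-48 for the 3qw schedule.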

[2] = Protein binding in cynomolgus monkey plasma by equilibrium dialysis method; assay type: ADME, cell-free, Macaca fascicularis; details: read-out: PPB
Canis familiaris = assay: Oral bioavailability in beagle dog at 0.3 mg/kg; assay type: ADME, organism-based, Canis lupus familiaris; details: in vivo
Rattus norvegicus [3] = species: Rattus norvegicus; assay: Toxicity in female rat assessed as changes in adrenal gland parameters; assay type: organism-based; details: in vivo
[4] = target: T1, Induced myeloid leukemia cell differentiation protein Mcl-1 (Homo sapiens, UniProt Q07820); assay: Inhibition of Mcl1 (unknown origin) assessed as inhibition of Mcl1-Noxa interaction by TR-FRET assay
T1 sequence (Q07820 whole entry): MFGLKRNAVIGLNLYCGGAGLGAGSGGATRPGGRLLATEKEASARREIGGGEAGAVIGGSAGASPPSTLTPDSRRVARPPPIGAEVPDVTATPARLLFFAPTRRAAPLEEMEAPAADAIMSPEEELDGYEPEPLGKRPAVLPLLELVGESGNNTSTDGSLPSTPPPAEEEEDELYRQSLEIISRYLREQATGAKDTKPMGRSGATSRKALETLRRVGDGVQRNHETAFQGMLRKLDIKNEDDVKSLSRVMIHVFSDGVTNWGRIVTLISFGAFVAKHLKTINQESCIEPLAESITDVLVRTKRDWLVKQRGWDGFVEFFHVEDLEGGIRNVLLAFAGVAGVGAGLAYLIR

[5] = target: E3 ubiquitin-protein ligase Mdm2 (Mus musculus, UniProt P23804); assay: Inhibition of mouse MDM2 by TR-FRET assay
E3 ubiquitin-protein ligase Mdm2 (Mus musculus, UniProt P23804), sequence (P23804 whole entry): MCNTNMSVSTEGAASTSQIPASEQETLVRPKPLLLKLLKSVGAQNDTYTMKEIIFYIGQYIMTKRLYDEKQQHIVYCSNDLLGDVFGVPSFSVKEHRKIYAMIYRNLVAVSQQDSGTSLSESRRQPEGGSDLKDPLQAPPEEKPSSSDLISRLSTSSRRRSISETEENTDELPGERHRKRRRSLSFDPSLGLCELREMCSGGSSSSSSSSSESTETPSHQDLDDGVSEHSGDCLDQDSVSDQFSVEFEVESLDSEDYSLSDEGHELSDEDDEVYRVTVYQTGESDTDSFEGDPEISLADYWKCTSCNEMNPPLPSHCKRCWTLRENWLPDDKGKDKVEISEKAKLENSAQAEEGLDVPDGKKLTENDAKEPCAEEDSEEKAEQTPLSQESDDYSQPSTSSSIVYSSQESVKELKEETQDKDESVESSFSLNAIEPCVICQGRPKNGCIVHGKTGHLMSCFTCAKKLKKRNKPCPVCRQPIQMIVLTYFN

[6] = AUC (0 to 24 hrs) in human SJSA1 cells xenografted rat assessed as mouse survival at 20 mg/kg, po qd; assay type: ADME, organism-based, SJSA-1; design: time < 24 hr, dose 20 mg/kg, route oral; details: in vivo; procedure, shortened: as §1
Rattus norvegicus [7] = assay: Toxicity in human SJSA1 cells xenografted rat assessed as mouse survival at 10 mg/kg, po qd; assay type: organism-based, SJSA-1; details: in vivo
Procedure, shortened: (§2)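 Tolerability was monitored in SJSA-1 tumour-bearing rats during the daily and 3qw (Monday, Wednesday, Friday) treatment schedules. Histopathology was done on all 3qw doses and on the 30 mg/kg daily group.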

SJSA-1 [8] = assay: Antitumor activity against human SJSA1 cells xenografted in rat assessed as reduction tumor growth dosed orally on daily basis under q24h regime; assay type: functional, organism-based
Procedure, shortened: (§3)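 SJSA-1 tumour-bearing rats were treated either daily or 3qw (Monday, Wednesday and Friday) across a range of doses, and tumour growth was followed over the treatment course. Plasma AUC0-24 was also determined, along with AUC0-48 for the 3qw schedule.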

Rattus norvegicus [9] = assay: Toxicity in human SJSA1 cells xenografted rat assessed as change in body weight at 30 mg/kg, po dosed three times per week (reference value: 1.9 to 6.8%); assay type: organism-based, SJSA-1; details: in vivo
Rattus norvegicus [10] = species: Rattus norvegicus; assay: Toxicity in rat assessed as induction of structural changes in testes tubular epithelium; assay type: organism-based, Testis; details: in vivo
SJSA-1 [11] = assay: Inhibition of cell proliferation of human SJSA1 cells
Rattus norvegicus [12] = species: Rattus norvegicus; assay: Toxicity in rat assessed as changes in testes parameters; assay type: organism-based, Testis; details: in vivo
Rattus norvegicus [13] = species: Rattus norvegicus; assay: Toxicity in rat testes assessed as effect on proliferative cells; assay type: organism-based, Testis; details: in vivo
[14] = Inhibition of cell proliferation of human SJSA1 cells expressing p53; details: SJSA-1
Rattus norvegicus [15] = assay: Oral bioavailability in Sprague-Dawley rat at 3 mg/kg; assay type: ADME, organism-based; details: in vivo
Procedure, shortened: (§4)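 Sprague-Dawley rats. IV dose given as a solution in NMP:PEG200 (10:90); 3 mg/kg PO given as a suspension in CMC:water:Tween (0.5:99:0.5). AUC and Cmax dose-normalized to 1 mg/kg. Mean ± SD from four rats.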

[16] = Protein binding in Sprague-Dawley rat plasma by equilibrium dialysis method; assay type: ADME, cell-free; details: read-out: PPB
Procedure, shortened: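 Rat plasma protein binding by rapid equilibrium dialysis (RED) in 100% plasma.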

Rattus norvegicus [17] = assay: Toxicity in human SJSA1 cells xenografted rat assessed as change in body weight at 30 mg/kg, po qd (reference value: 1.9 to 6.8%); assay type: organism-based, SJSA-1; details: in vivo
[18] = target: T2, Apoptosis regulator Bcl-2 (Homo sapiens, UniProt P10415); assay: Inhibition of Bcl2 (unknown origin) assessed as inhibition of Bcl2-Bad interaction by TR-FRET assay
T2 sequence (P10415 whole entry): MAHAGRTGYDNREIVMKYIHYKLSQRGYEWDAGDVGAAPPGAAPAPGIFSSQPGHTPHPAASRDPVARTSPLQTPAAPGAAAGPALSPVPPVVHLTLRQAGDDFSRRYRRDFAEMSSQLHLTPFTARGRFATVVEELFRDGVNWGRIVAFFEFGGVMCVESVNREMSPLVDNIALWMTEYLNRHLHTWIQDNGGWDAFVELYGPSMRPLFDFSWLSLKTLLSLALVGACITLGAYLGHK

[19] = AUC (0 to 24 hrs) in human SJSA1 cells xenografted rat assessed as mouse survival at 30 mg/kg, po qd; assay type: ADME, organism-based, SJSA-1; design: time < 24 hr, dose 30 mg/kg, route oral; details: in vivo; procedure, shortened: as §1
SJSA-1 [20] = assay: Antitumor activity against human SJSA1 cells xenografted in rat assessed as reduction tumor growth dosed orally three times per week; assay type: functional, organism-based; procedure, shortened: as §3
[21] = target: T2, Apoptosis regulator Bcl-2; assay: Inhibition of Bcl2 (unknown origin) assessed as inhibition of Bcl2-Bak interaction by TR-FRET assay
Rattus norvegicus [22] = assay: Toxicity in human SJSA1 cells xenografted rat assessed as mouse survival at 5 mg/kg, po qd; assay type: organism-based, SJSA-1; details: in vivo; procedure, shortened: as §2
[23] = Terminal half life in beagle dog at 0.1 mg/kg, iv; assay type: ADME, organism-based, Canis lupus familiaris; details: in vivo, read-out: beta t1/2 (converted)
HCT-116 [24] = assay: Inhibition of cell proliferation of human HCT116 cells expressing p53
Rattus norvegicus [25] = assay: AUC in Sprague-Dawley rat at 3 mg/kg, po; assay type: ADME, organism-based; details: in vivo; procedure, shortened: as §4
Rattus norvegicus [26] = assay: Toxicity in human SJSA1 cells xenografted dosed rat assessed as induction of histopathological changes at 30 mg/kg, po qd; assay type: organism-based, SJSA-1; details: in vivo
Procedure, shortened: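 Daily treatment of SJSA-1 tumour-bearing rats; histopathology was performed on the 30 mg/kg daily dose group to look for compound-related findings.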

[27] = Protein binding in OF1 mouse plasma by equilibrium dialysis method; assay type: ADME, cell-free; details: read-out: PPB
Rattus norvegicus [28] = assay: Toxicity in human SJSA1 cells xenografted rat assessed as mouse survival at 70 mg/kg, po dosed 3 times per week; assay type: organism-based, SJSA-1; details: in vivo; procedure, shortened: as §2
[29] = Inhibition of Ras (unknown origin) assessed as inhibition of Ras-Raf interaction by TR-FRET assay; design: species or system Homo sapiens
HCT-116 [30] = assay: Inhibition of cell proliferation of human HCT116 cells deficient with p53 gene
Cynomolgus monkey = assay: AUC in cynomolgus monkey at 0.3 mg/kg, po; assay type: ADME, organism-based, Macaca fascicularis; details: in vivo
Rattus norvegicus [31] = assay: In-vivo inhibition of MDM2/p53 interaction in human SJSA1 cells xenografted rat assessed as increase in MDM2 mRNA level at 30 mg/kg, po measured within 72 hrs post dose by qRT-PCR method; assay type: functional, organism-based; details: SJSA-1
Procedure, shortened: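 SJSA-1 (MDM2-amplified) tumour-bearing rats were dosed at 30 mg/kg. Tumour samples were collected over time, and p21, MDM2 and PUMA mRNA were measured as p53 pharmacodynamic markers, alongside compound levels.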

Rattus norvegicus [32] = assay: Toxicity in human SJSA1 cells xenografted rat assessed as mouse survival at 30 mg/kg, po qd; assay type: organism-based, SJSA-1; details: in vivo; procedure, shortened: as §2
[33] = Volume of distribution at steady state in beagle dog at 0.1 mg/kg, iv; assay type: ADME, organism-based, Canis lupus familiaris; details: in vivo, read-out: Vdss
[34] = target: E3 ubiquitin-protein ligase Mdm2 (Canis lupus familiaris, UniProt P56950); assay: Inhibition of dog MDM2 by TR-FRET assay
E3 ubiquitin-protein ligase Mdm2 (Canis lupus familiaris, UniProt P56950), sequence (P56950 whole entry): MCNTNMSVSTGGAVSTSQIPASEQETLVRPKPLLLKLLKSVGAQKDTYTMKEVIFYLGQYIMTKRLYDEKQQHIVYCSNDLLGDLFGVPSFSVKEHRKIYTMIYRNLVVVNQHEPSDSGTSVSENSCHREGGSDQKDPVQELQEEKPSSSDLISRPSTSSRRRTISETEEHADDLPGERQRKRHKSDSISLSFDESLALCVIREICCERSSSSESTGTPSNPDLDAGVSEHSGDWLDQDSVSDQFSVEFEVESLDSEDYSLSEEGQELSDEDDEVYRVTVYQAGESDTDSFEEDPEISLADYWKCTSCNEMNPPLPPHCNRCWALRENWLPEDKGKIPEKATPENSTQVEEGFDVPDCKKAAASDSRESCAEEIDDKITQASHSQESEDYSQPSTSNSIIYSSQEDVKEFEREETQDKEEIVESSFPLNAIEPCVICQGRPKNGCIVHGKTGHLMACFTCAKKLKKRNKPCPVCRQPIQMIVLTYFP

[35] = target: T1, Induced myeloid leukemia cell differentiation protein Mcl-1; assay: Inhibition of Mcl1 (unknown origin) assessed as inhibition of Mcl1-Bak interaction by TR-FRET assay
Rattus norvegicus [36] = assay: Toxicity in human SJSA1 cells xenografted rat assessed as change in body weight at 10 mg/kg, po qd (reference value: 1.9 to 6.8%); assay type: organism-based, SJSA-1; details: in vivo
Rattus norvegicus [37] = assay: Terminal half life in Sprague-Dawley rat at 1 mg/kg, iv; assay type: ADME, organism-based; details: in vivo; procedure, shortened: as §4
Rattus norvegicus [38] = assay: Toxicity in human SJSA1 cells xenografted rat assessed as mouse survival at 30 mg/kg, po dosed 3 times per week; assay type: organism-based, SJSA-1; details: in vivo; procedure, shortened: as §2
Rattus norvegicus [39] = species: Rattus norvegicus; assay: Toxicity in rat assessed as changes in heart parameters; assay type: organism-based; details: in vivo
[40] = AUC (0 to 24 hrs) in human SJSA1 cells xenografted rat assessed as mouse survival at 10 mg/kg, po qd; assay type: ADME, organism-based, SJSA-1; design: time < 24 hr, dose 10 mg/kg, route oral; details: in vivo; procedure, shortened: as §1
[41] = AUC (0 to 24 hrs) in human SJSA1 cells xenografted rat assessed as mouse survival at 70 mg/kg, po dosed 3 times per week; assay type: ADME, organism-based, SJSA-1; design: time < 24 hr, dose 70 mg/kg, route oral; details: in vivo; procedure, shortened: as §1

COc1cc2c(cc1OC(C)C)[C@H](c1ccc(Cl)cc1)N(c1ccc(N(C)C[C@H]3CC[C@H](N4CCN(C)C(=O)C4)CC3)cc1)C(=O)C2 [CGM-097]
AUC at 24 h [1]: 230 µM·h
fraction unbound [2]: < 0.01
F (Canis familiaris): 74%
Activity (Rattus norvegicus [3]): Toxic
IC50 [4]: > 50000 nM
Ki [5]: 65.9 nM
AUC at 24 h [6]: 163 µM·h
Activity (Rattus norvegicus [7]): Non-toxic
growth inhibition (GI) (SJSA-1 [8]): Dose-dependent effect
Activity (Rattus norvegicus [9]): 4.5%
Activity (Rattus norvegicus [10]): Toxic
GI50 (SJSA-1 [11]): 350 nM
Activity (Rattus norvegicus [12]): Toxic
Activity (Rattus norvegicus [13]): Non-toxic
IC50 [14]: 353 nM
F (Rattus norvegicus [15]): 81%
fraction unbound [16]: < 0.01
Activity (Rattus norvegicus [17]): 4.5%
IC50 [18]: > 50000 nM
AUC at 24 h [19]: 421 µM·h
growth inhibition (GI) (SJSA-1 [20]): Dose-dependent effect
IC50 [21]: > 50000 nM
Activity (Rattus norvegicus [22]): Non-toxic
half-life [23]: 19.8 h
IC50 (HCT-116 [24]): 454 nM
AUC (Rattus norvegicus [25]): 2.779 µM·h
Activity (Rattus norvegicus [26]): Non-toxic
fraction unbound [27]: < 0.01
Activity (Rattus norvegicus [28]): Non-toxic
IC50 [29]: 4500 nM
IC50 (HCT-116 [30]): 16000 nM
AUC (Cynomolgus monkey): 3.73 µM·h
inhibition (Rattus norvegicus [31]): Active
Activity (Rattus norvegicus [32]): Non-toxic
Vd [33]: 4.2 L/kg
Ki [34]: 20.5 nM
IC50 [35]: > 50000 nM
Activity (Rattus norvegicus [36]): 1.8%
beta t1/2 (Rattus norvegicus [37]): 12.1 h
Activity (Rattus norvegicus [38]): Non-toxic
Activity (Rattus norvegicus [39]): Toxic
AUC at 24 h [40]: 61 µM·h
AUC at 24 h [41]: 616 µM·h
